Results as given in ChEMBL document CHEMBL5344415, “Synthesis and Characterization of Phenylalanine Amides Active against Mycobacterium abscessus and Other Mycobacteria” (J Med Chem, 2023).
In brackets after ≈: the same amount, converted by molar mass.

Experiments:
[1] = tested on: Mycolicibacterium smegmatis; assay: Antibacterial activity against Mycobacterium smegmatis mc2 155 expressing tomato RFP assessed as bacterial growth inhibition incubated for 3 days in 7H9 medium by RFP fluorescence based broth microdilution method; format: functional; conditions: mc2 155, 72 h, time 3 day
Procedure, shortened: (§1)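 Broth microdilution in 7H9 with 10 % ADS and 0.05 % Tween 80. Twofold nine-point dilution series. Inoculum 5 x 10⁵ cells/mL taken from a mid-log preculture. Incubation at 37 °C, 3 days for M. smegmatis and M. abscessus, 5 days for M. intracellulare. Read-out by RFP fluorescence (ex 544/em 590 nm). Controls were 1 % DMSO and 100 μM amikacin. MIC₉₀ from duplicates, averaged.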

[2] = tested on: Mycobacterium tuberculosis; assay: Antibacterial activity against Mycobacterium tuberculosis H37Rv ATCC 27294 assessed as bacterial growth inhibition incubated for 7 days in 7H9 medium by optical density based microplate reader analysis; format: functional; conditions: H37Rv ATCC 27294, 168 h, time 7 day
Procedure, shortened: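 Compounds serially diluted in flat-bottom 96-well plates. Mid-log culture mixed in to a final OD₆₀₀ of 0.05. Sealed plates incubated in humidified boxes at 37 °C for 7 days with shaking at 80 rpm. Turbidity read at 600 nm. MIC₉₀ taken from dose–response curves. Two biological replicates, averaged.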

[3] = tested on: Mycobacteroides abscessus; assay: Antibacterial activity against Mycobacterium abscessus ATCC 19977 expressing tomato RFP assessed as bacterial growth inhibition incubated for 3 days in 7H9 medium by RFP fluorescence based broth microdilution method; format: functional; conditions: ATCC 19977, 72 h, time 3 day; procedure, shortened: as §1
[4] = tested on: Mycobacteroides abscessus; assay: Antibacterial activity against Mycobacterium abscessus ATCC 19977 expressing tomato RFP assessed as bacterial growth inhibition incubated for 3 days in MHII medium by RFP fluorescence based broth microdilution method; format: functional; conditions: ATCC 19977, 72 h, time 3 day
Procedure, shortened: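 Broth microdilution in MHII broth with 0.05 % Tween 80, against the RFP-expressing strain. Twofold nine-point dilution series. Inoculum 5 x 10⁵ cells/mL from a mid-log preculture. Incubated 3 days at 37 °C. Read-out by RFP fluorescence (ex 544/em 590 nm). Controls were 1 % DMSO and 100 μM amikacin. MIC₉₀ from duplicates, averaged.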

[5] = tested on: Mycobacterium intracellulare; assay: Antibacterial activity against Mycobacterium intracellulare ATCC 35761 expressing tomato RFP assessed as bacterial growth inhibition incubated for 5 days in 7H9 medium by RFP fluorescence based broth microdilution method; format: functional; conditions: ATCC 35761, 120 h, time 5 day; procedure, shortened: as §1
[6] = tested on: Mycobacteroides abscessus; assay: Antibacterial activity against Mycobacterium abscessus Bamboo harboring inactive clarithromycin-sensitive erm41 C28 sequevar assessed as bacterial growth inhibition incubated for 3 days in 7H9 medium by optical density based method; format: functional; conditions: 72 h, time 3 day
[7] = tested on: Mycobacteroides abscessus; assay: Antibacterial activity against Mycobacterium abscessus ATCC 19977 expressing tomato RFP infected in human THP-1 cells assessed as bacterial growth inhibition incubated for 4 days in RPMI medium by RFP fluorescence based assay; format: functional; conditions: ATCC 19977, 96 h, time 4 day
Procedure, shortened: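 RFP M. abscessus washed, moved into RPMI, filtered through 5 µm and opsonised with 10 % human serum for 30 min. THP-1 cells infected at MOI 5:1 with PMA 40 ng/mL for 4 h at 37 °C, then washed. Infected cells (1x10⁵/well) given a ten-point twofold series. Incubated 4 days at 37 °C, 5 % CO₂. Cells PFA-fixed and DAPI-stained. RFP quantified by imaging. Controls were DMSO and 1.5 µM bedaquiline. Duplicate.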

A-375 = assay: Cytotoxicity against human A-375 cells assessed as reduction in cell viability incubated for 72 hrs by SRB assay; format: toxicity, cell-based
HT-29 = assay: Cytotoxicity against human HT-29 cells assessed as reduction in cell viability incubated for 72 hrs by SRB assay; format: toxicity, cell-based
MCF7 = assay: Cytotoxicity against human MCF7 cells assessed as reduction in cell viability incubated for 72 hrs by SRB assay; format: toxicity, cell-based
A2780 = assay: Cytotoxicity against human A2780 cells assessed as reduction in cell viability incubated for 72 hrs by SRB assay; format: toxicity, cell-based
[8] = Cytotoxicity against mouse NIH3T3 cells assessed as reduction in cell viability incubated for 72 hrs by SRB assay; format: toxicity, cell-based; conditions: mouse, NIH3T3 cells
HeLa = assay: Cytotoxicity against human HeLa cells assessed as reduction in cell viability incubated for 72 hrs by SRB assay; format: toxicity, cell-based
[9] = Kinetic solubility of compound in PBS at 0.78 to 500 uM measured immediately by nephelometric method; format: physicochemical; conditions: buffer, dose 0.78-500 µM
Procedure, shortened: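 DMSO stocks prediluted in DMSO, then diluted 1:50 into PBS (2 % DMSO final) and read immediately by nephelometry at 0.78–500 μM; blank-corrected data fitted by segmental regression; quadruplicates from one stock.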

Row | Compound | MIC90 [1] [µM] | MIC90 [2] [µM] | MIC90 [3] [µM] | MIC90 [4] [µM] | MIC90 [5] [µM] | MIC50 [6] [µM] | MIC90 [6] [µM] | MIC50 [7] [µM] | MIC90 [7] [µM] | EC50 (A-375) [µM] | EC50 (HT-29) [µM] | EC50 (MCF7) [µM] | EC50 (A2780) [µM] | EC50 at 72 h [8] [µM] | EC50 (HeLa) [µM] | Kinetic_solubility [9] [µM]
1 | O=C(N[C@H](Cc1cccs1)C(=O)Nc1ccccc1N1CCOCC1)c1ccccc1F | 1.56 (≈ 0.708 µg/mL) | 3.13 (≈ 1.42 µg/mL) | 6.25 (≈ 2.83 µg/mL) | 12.5 (≈ 5.67 µg/mL) | 0.78 (≈ 0.354 µg/mL) | 2 (≈ 0.907 µg/mL) | 7 (≈ 3.17 µg/mL) | 6.25 (≈ 2.83 µg/mL) | 25 (≈ 11.3 µg/mL) | > 30 | > 30 | > 30 | > 30 | > 30 | > 30 | 39
2 | O=C(N[C@H](Cc1cccs1)C(=O)Nc1ccccc1N1CC[S+]([O-])CC1)c1ccccc1F | 1.56 (≈ 0.758 µg/mL) | 1.56 (≈ 0.758 µg/mL) | 6.25 (≈ 3.04 µg/mL) | 12.5 (≈ 6.07 µg/mL) | 0.2 (≈ 0.0971 µg/mL) | 1.8 (≈ 0.874 µg/mL) | 6.5 (≈ 3.16 µg/mL) | 6.25 (≈ 3.04 µg/mL) | 50 (≈ 24.3 µg/mL) | 29.3 | > 30 | 28.9 | 29 | > 30 | > 30 | 96
3 | O=C(N[C@H](Cc1ccccc1)C(=O)Nc1cc(F)ccc1N1CC[S+]([O-])CC1)c1cccs1 | 1.56 (≈ 0.758 µg/mL) | 0.4 (≈ 0.194 µg/mL) | 1.56 (≈ 0.758 µg/mL) | 3.13 (≈ 1.52 µg/mL) | 0.05 (≈ 0.0243 µg/mL) | 0.28 (≈ 0.136 µg/mL) | 1.9 (≈ 0.923 µg/mL) | 0.78 (≈ 0.379 µg/mL) | 25 (≈ 12.1 µg/mL) | > 30 | > 30 | > 30 | > 30 | > 30 | > 30 | 131
4 | O=C(N[C@H](Cc1ccsc1)C(=O)Nc1ccccc1N1CC[S+]([O-])CC1)c1cccs1 | 3.13 (≈ 1.48 µg/mL) | 6.25 (≈ 2.96 µg/mL) | 6.25 (≈ 2.96 µg/mL) | 12.5 (≈ 5.92 µg/mL) | 0.2 (≈ 0.0947 µg/mL) | 3.4 (≈ 1.61 µg/mL) | 15 (≈ 7.1 µg/mL) | 12.5 (≈ 5.92 µg/mL) | 100 (≈ 47.4 µg/mL) | > 30 | > 30 | > 30 | > 30 | > 30 | > 30 | 74
5 | O=C(N[C@H](Cc1ccsc1)C(=O)Nc1ccccc1N1CCOCC1)c1cccs1 | 1.56 (≈ 0.689 µg/mL) | 3.13 (≈ 1.38 µg/mL) | 12.5 (≈ 5.52 µg/mL) | 12.5 (≈ 5.52 µg/mL) | 1.56 (≈ 0.689 µg/mL) | 2.3 (≈ 1.02 µg/mL) | 7 (≈ 3.09 µg/mL) | 12.5 (≈ 5.52 µg/mL) | 50 (≈ 22.1 µg/mL) | > 30 | > 30 | > 30 | > 30 | > 30 | > 30 | 30
6 | O=C(N[C@H](Cc1ccsc1)C(=O)Nc1ccccc1N1CC[S+]([O-])CC1)c1ccccc1F | 1.56 (≈ 0.758 µg/mL) | 3.13 (≈ 1.52 µg/mL) | 6.25 (≈ 3.04 µg/mL) | 12.5 (≈ 6.07 µg/mL) | 0.2 (≈ 0.0971 µg/mL) | 1.5 (≈ 0.728 µg/mL) | 4.4 (≈ 2.14 µg/mL) | 6.25 (≈ 3.04 µg/mL) | 50 (≈ 24.3 µg/mL) | > 30 | > 30 | > 30 | > 30 | > 30 | > 30 | 96
7 | O=C(N[C@H](Cc1ccc(O)cc1)C(=O)Nc1cc(F)ccc1N1CCSCC1)c1cccs1 | 12.5 (≈ 6.07 µg/mL) | 0.78 (≈ 0.379 µg/mL) | 12.5 (≈ 6.07 µg/mL) | – | 0.1 (≈ 0.0486 µg/mL) | 1.6 (≈ 0.777 µg/mL) | 15 (≈ 7.28 µg/mL) | 12.5 (≈ 6.07 µg/mL) | 50 (≈ 24.3 µg/mL) | > 30 | > 30 | > 30 | > 30 | > 30 | > 30 | 78
8 | O=C(N[C@H](Cc1ccc(O)cc1)C(=O)Nc1cc(F)ccc1N1CCSCC1)c1ccccc1F | 6.25 (≈ 3.11 µg/mL) | 1.56 (≈ 0.776 µg/mL) | – | 50 (≈ 24.9 µg/mL) | 0.2 (≈ 0.0995 µg/mL) | 1.7 (≈ 0.846 µg/mL) | 15 (≈ 7.46 µg/mL) | 6.25 (≈ 3.11 µg/mL) | 25 (≈ 12.4 µg/mL) | > 30 | > 30 | > 30 | > 30 | > 30 | > 30 | 58
